ChEMBL document CHEMBL1132974 (J Med Chem, 2000)
Several values for one entry are separate records, joined by “and”; a condition that tells them apart may be missing. Equal entries are not always repeated.

Assays:
[1] = molecular target: Serotonin 3 (5-HT3) receptor; assay: Compound was evaluated for its antagonist affinity towards 5-hydroxytryptamine 3 receptor of guinea pig; type: functional, Cavia porcellus
Procedure, shortened: (§1)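 Functional antagonism assays in guinea-pig tissues, each run with 1 µM mepyramine present: M3 (whole ileum), β1 (right atrium), 5-HT1B (iliac artery), 5-HT3 (quiescent ileal longitudinal muscle with myenteric plexus). Results are given as apparent pA2, or pD'2 when only curve depression occurred.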

[2] = molecular target: Histamine H1 receptor (Cavia porcellus) (UniProt P31389); assay: Antagonist effects was studied on contraction of guinea-pig ileum preparation; value ranges from 3 to 30; f means observed by Kaumann-Marano plot; type: functional, tissue-based
[3] = molecular target: Histamine H1 receptor (Cavia porcellus) (UniProt P31389); assay: concentration of mepyramine was determined; value ranges from 1 to 30; type: functional
Procedure, shortened: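 Guinea-pig ileum segments (either sex), mounted isotonically (0.5 g preload) at 37 °C in aerated Tyrode's with 0.1 µM atropine. […] Full pA2 was taken from an Arunlakshana-Schild plot with the slope constrained to unity.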

[4] = molecular target: Histamine H1 receptor (Rattus norvegicus) (UniProt P31390); assay: Intrinsic activity of the histamine as reported in relaxed rat aortic rings with intact endothelium, submaximally precontracted with 15.8 nM U-46,619; type: functional, tissue-based; conditions: Aorta
Target sequence in this assay (P31390 whole entry): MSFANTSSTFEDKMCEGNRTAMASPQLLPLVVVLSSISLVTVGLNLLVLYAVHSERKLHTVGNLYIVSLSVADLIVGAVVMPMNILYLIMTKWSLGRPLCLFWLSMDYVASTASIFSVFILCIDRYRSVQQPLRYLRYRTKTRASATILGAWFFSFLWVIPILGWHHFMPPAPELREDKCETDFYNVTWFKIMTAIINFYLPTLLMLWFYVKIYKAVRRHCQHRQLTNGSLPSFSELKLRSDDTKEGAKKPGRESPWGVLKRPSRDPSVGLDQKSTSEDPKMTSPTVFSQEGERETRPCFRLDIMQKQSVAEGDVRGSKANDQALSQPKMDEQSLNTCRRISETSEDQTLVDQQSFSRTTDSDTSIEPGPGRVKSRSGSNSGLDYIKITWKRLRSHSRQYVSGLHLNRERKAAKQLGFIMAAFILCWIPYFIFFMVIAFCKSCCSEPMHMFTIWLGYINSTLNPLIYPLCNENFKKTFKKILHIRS

[5] = molecular target: Histamine H1 receptor (Rattus norvegicus) (UniProt P31390); assay: maximum relaxation evoked by carbachol in relaxed rat aortic rings with intact endothelium, submaximally precontracted with 15.8 nM U-46,619; type: functional, tissue-based; conditions: Aorta
Target sequence in this assay (P31390 whole entry): as above

[6] = molecular target: Histamine H1 receptor (Cavia porcellus) (UniProt P31389); assay: The compound was evaluated for intrinsic activity i.e. maximum histamine controls relative to contraction evoked by 10 uM PGF2-alpha; type: functional
Procedure, shortened: (§2)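 Endothelium-denuded guinea-pig aortic rings, set up as in the contraction assay, challenged twice with PGF2α (10 µM). Rings were precontracted with a threshold PGF2α level (usually 0.4–1.5 µM, 10–20% of the 10 µM response).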

[7] = molecular target: Histamine H1 receptor (Cavia porcellus) (UniProt P31389); assay: Negative logarithm of receptor dissociation constant Kp was reported guinea pig ileal whole segment; type: functional
Procedure, shortened: (§3)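 Guinea-pig ileum (0.1 µM atropine, 37 °C Tyrode's). […] Where several partial-agonist concentrations were used, the overall value comes from a Kaumann-Marano plot with slope constrained to unity.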

[8] = molecular target: Histamine H1 receptor (Cavia porcellus) (UniProt P31389); assay: Intrinsic activity was reported in guinea pig ileum whole segment; type: functional, tissue-based
[9] = molecular target: Histamine H1 receptor (Cavia porcellus) (UniProt P31389); assay: The compound was evaluated for intrinsic activity i.e. second curves of histamine controls set to 100%, aorta primed with histamine; termed: intrinsic activity
[10] = molecular target: Histamine H1 receptor (Cavia porcellus) (UniProt P31389); assay: Negative logarithm of receptor dissociation constant Kp was reported; type: functional; procedure, shortened: as §3
[11] = molecular target: Histamine H1 receptor (Cavia porcellus) (UniProt P31389); assay: Intrinsic activity was reported in guinea pig ileum whole segment.; type: functional, tissue-based
[12] = molecular target: Histamine H1 receptor (Cavia porcellus) (UniProt P31389); assay: Relative potency in guinea pig ileum whole segment; value ranges from 0.4 to 0.6; type: functional, tissue-based
Histamine H1 receptor [13] = molecular target: T1, Histamine H1 receptor (Cavia porcellus, UniProt P31389); assay: Effective concentration for agonist activity in guinea pig ileum whole segment; type: functional, tissue-based
Histamine H1 receptor [14] = molecular target: T2, Histamine H1 receptor (Rattus norvegicus, UniProt P31390); assay: Relative potency was recorded in relaxed rat aortic rings with intact endothelium, submaximally precontracted with 15.8 nM U-46,619 value; type: functional, tissue-based, Aorta; conditions: read-out: pA2 (converted)
[15] = molecular target: Histamine H1 receptor (Cavia porcellus) (UniProt P31389); assay: Intrinsic activity was reported in endothelium-denuded guinea pig(pre contracted with PGF-2 alpha) at a concentration of 10 uM; type: functional; procedure, shortened: as §2
Histamine H1 receptor [16] = molecular target: T1, Histamine H1 receptor; assay: Relative potency was recorded in endothelium-denuded guinea pig; value ranges from 5.75 to 6.25; type: functional; conditions: read-out: pA2 (converted)
Procedure, shortened: (§4)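 Guinea-pig thoracic aortic rings (2–4 mm), endothelium rubbed off, isometric (10 mN), modified Krebs-Henseleit (1.80 mM Ca2+), 37 °C. Cimetidine, corticosterone and cocaine (30 µM each), prazosin and yohimbine (0.3 µM each) and propranolol (0.1 µM) were present. […] The pEC50 shift was corrected using untreated control preparations.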

Histamine H1 receptor [17] = molecular target: T1, Histamine H1 receptor; assay: Relative potency was recorded in endothelium-denuded guinea pig(pre contracted with PGF-2 alpha); value ranges from 5.76 to 6.40; type: functional; conditions: read-out: pA2 (converted); procedure, shortened: as §2
[18] = molecular target: Histamine H1 receptor (Cavia porcellus) (UniProt P31389); conditions: 10 uM
[19] = molecular target: T3, Alpha-1D adrenergic receptor (Rattus norvegicus, UniProt P23944); assay: Compound was evaluated for its antagonist affinity towards Alpha-1D adrenergic receptor of rat; type: functional; conditions: read-out: pA2 (converted)
T3 sequence (P23944 whole entry): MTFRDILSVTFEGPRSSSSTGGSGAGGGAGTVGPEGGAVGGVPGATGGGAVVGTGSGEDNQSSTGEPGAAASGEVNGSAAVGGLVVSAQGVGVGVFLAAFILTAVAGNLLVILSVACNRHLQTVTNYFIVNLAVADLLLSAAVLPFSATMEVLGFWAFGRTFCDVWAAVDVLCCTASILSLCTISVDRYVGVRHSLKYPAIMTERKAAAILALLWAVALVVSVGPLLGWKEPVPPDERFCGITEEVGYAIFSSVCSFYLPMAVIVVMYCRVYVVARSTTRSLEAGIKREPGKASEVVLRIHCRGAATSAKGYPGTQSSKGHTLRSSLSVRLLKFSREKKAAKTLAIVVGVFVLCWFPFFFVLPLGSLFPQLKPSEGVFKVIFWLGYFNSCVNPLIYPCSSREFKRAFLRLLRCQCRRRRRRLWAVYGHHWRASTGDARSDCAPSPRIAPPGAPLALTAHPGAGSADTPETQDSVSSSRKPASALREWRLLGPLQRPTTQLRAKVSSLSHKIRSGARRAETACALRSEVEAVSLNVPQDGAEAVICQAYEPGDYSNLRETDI
Procedure, shortened: (§5)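 Functional antagonism in rat tissues: α1D (thoracic aorta), 5-HT2A (tail artery), 5-HT4 (oesophageal tunica muscularis mucosae). Results are given as apparent pA2 from single-concentration rightward shifts, or pD'2 when only curve depression occurred.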

[20] = molecular target: Beta-1 adrenergic receptor (Cavia porcellus, UniProt B0FL73); assay: Compound was evaluated for its antagonist affinity towards Beta-1 adrenergic receptor of guinea pig; type: functional; conditions: read-out: pA2 (converted); procedure, shortened: as §1
Histamine H1 receptor [21] = molecular target: T2, Histamine H1 receptor; assay: Effective concentration for agonism activity in relaxed rat aortic rings with intact endothelium, submaximally precontracted with 15.8 nM U-46,619; type: functional, tissue-based, Aorta
Histamine H3 receptor = Histamine H3 receptor (Cavia porcellus, UniProt Q9JI35); assay: Compound was evaluated for its antagonist affinity towards Histamine H3 receptor of guinea pig; type: functional; conditions: read-out: pA2 (converted)
Procedure, shortened: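 Electrically stimulated guinea-pig ileal longitudinal muscle with myenteric plexus, isometric (7.5 mN). Cumulative (R)-α-methylhistamine curves were run with and without test compound (20 min), with 1 µM mepyramine present. Values were apparent pA2, or pD'2 where curves were depressed.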

Histamine H1 receptor [22] = molecular target: T1, Histamine H1 receptor; assay: Compound was evaluated for mepyramine antagonism effects in guinea pig aorta (contraction) at a mepyramine concentration of 100 nM; type: functional, tissue-based; conditions: read-out: pA2 (converted)
Procedure, shortened: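 Guinea-pig aortic rings with endothelium damaged, isometric (10 mN), 37 °C Krebs-Henseleit. Agonist curves were run with mepyramine (100 nM, about 60 min) after threshold PGF2α precontraction. Apparent pA2 = −log c + log(r−1).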

Histamine H1 receptor [23] = molecular target: T1, Histamine H1 receptor; assay: Antagonism of guinea pig ileum contraction at 100 nM mepyramine; type: functional, tissue-based; conditions: read-out: pA2 (converted)
Procedure, shortened: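 Guinea-pig whole ileal segments (2.0–2.5 cm), isotonic, preload 0.5 g, Tyrode's at 37 °C, 95% O2/5% CO2, with 0.1 µM atropine throughout. […] Apparent pA2 = −log c + log(r−1); full pA2 from Schild plot, slope fixed at 1.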

Histamine H2 receptor = Histamine H2 receptor (Cavia porcellus, UniProt P47747); assay: Compound was evaluated for its antagonist affinity towards Histamine H2 receptor of guinea pig; type: functional; conditions: read-out: pA2 (converted)
Histamine H1 receptor [24] = molecular target: T1, Histamine H1 receptor; assay: Effective concentration for agonism activity in Endothelium-Denuded guinea pig aortic segment; type: functional, tissue-based, Aorta; procedure, shortened: as §4
Histamine H1 receptor [25] = molecular target: T1, Histamine H1 receptor; assay: Effective concentration for agonism activity in endothelium-denuded guinea pig aortic segment; type: functional, tissue-based, Aorta; procedure, shortened: as §4
[26] = molecular target: Muscarinic acetylcholine receptor M3 (Cavia porcellus, UniProt Q8VH26); assay: Compound was evaluated for its antagonist affinity towards Muscarinic acetylcholine receptor M3 of guinea pig; type: functional; conditions: read-out: pA2 (converted); procedure, shortened: as §1
[27] = molecular target: 5-hydroxytryptamine receptor 2A (Rattus norvegicus, UniProt P14842); assay: Compound was evaluated for its antagonist affinity towards 5-hydroxytryptamine 2A receptor of rat; type: functional; conditions: read-out: pA2 (converted); procedure, shortened: as §5
[28] = molecular target: 5-hydroxytryptamine receptor 4 (Rattus norvegicus, UniProt Q62758); assay: Compound was evaluated for its antagonist affinity towards 5-hydroxytryptamine 4 receptor of rat; type: functional; conditions: read-out: pA2 (converted); procedure, shortened: as §5
Histamine H1 receptor [29] = molecular target: T2, Histamine H1 receptor; assay: Compound was evaluated for mepyramine antagonism effects in rat aorta (relaxation) at a mepyramine concentration of 100 nM; conditions: read-out: pA2 (converted)
[30] = molecular target: Histamine H1 receptor (Cavia porcellus) (UniProt P31389); assay: Intrinsic activity of the compounddwas reported in guinea pig ileum whole segment; type: functional, tissue-based
[31] = molecular target: Histamine H1 receptor (Cavia porcellus) (UniProt P31389); assay: Relative potency in guinea pig ileum whole segment; value ranges from 4 to 15; type: functional, tissue-based
[32] = molecular target: Histamine H1 receptor (Rattus norvegicus) (UniProt P31390); assay: The compound was evaluated for intrinsic activity in relaxed rat aortic rings with intact endothelium, submaximally precontracted with 15.8 nM U-46,619; type: functional, tissue-based; design: unit not given here; conditions: Aorta
Target sequence in this assay (P31390 whole entry): as the sequence (P31390 whole entry) above

[33] = molecular target: Histamine H1 receptor (Rattus norvegicus) (UniProt P31390); assay: Relative potency was recorded in relaxed rat aortic rings with intact endothelium, submaximally precontracted with 15.8 nM U-46,619; value ranges from 244 to 450.; type: functional, tissue-based; conditions: Aorta
Target sequence in this assay (P31390 whole entry): as the sequence (P31390 whole entry) above

[34] = molecular target: Histamine H1 receptor (Cavia porcellus) (UniProt P31389); assay: Relative potency in guinea pig ileum whole segment; value ranges from 51 to 88; type: functional, tissue-based
[35] = molecular target: Histamine H1 receptor (Cavia porcellus) (UniProt P31389); assay: Negative logarithm of receptor dissociation constant Kp was reported in guinea pig ileum whole segment; type: functional, tissue-based; procedure, shortened: as §3
[36] = molecular target: Histamine H1 receptor (Rattus norvegicus) (UniProt P31390); assay: concentration of mepyramine was determined
Target sequence in this assay (P31390 whole entry, looked up): as the sequence (P31390 whole entry) above

[37] = molecular target: Histamine H1 receptor (Rattus norvegicus) (UniProt P31390); assay: Compound was evaluated for mepyramine antagonism effects in rat aorta (relaxation) at a mepyramine concentration of 100 nM; conditions: read-out: pA2 (converted)
Target sequence in this assay (P31390 whole entry, looked up): as the sequence (P31390 whole entry) above

T2 sequence (P31390 whole entry): as the sequence (P31390 whole entry) above
Histamine H1 receptor (Cavia porcellus), sequence (P31389 whole entry): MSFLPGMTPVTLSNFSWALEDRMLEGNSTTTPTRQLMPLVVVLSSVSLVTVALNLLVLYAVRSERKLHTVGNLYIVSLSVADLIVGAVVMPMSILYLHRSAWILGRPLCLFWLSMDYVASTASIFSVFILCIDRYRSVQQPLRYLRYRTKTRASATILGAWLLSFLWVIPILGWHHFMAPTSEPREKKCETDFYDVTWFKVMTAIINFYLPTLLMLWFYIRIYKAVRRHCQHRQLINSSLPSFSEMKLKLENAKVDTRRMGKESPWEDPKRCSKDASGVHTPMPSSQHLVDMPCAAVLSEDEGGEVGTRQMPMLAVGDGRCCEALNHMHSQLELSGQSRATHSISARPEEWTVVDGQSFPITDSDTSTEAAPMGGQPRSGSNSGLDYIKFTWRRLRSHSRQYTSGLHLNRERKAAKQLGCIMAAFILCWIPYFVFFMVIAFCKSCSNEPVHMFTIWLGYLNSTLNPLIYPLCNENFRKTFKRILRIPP
T1 sequence (P31389 whole entry): as above
Histamine H3 receptor, sequence (Q9JI35 whole entry): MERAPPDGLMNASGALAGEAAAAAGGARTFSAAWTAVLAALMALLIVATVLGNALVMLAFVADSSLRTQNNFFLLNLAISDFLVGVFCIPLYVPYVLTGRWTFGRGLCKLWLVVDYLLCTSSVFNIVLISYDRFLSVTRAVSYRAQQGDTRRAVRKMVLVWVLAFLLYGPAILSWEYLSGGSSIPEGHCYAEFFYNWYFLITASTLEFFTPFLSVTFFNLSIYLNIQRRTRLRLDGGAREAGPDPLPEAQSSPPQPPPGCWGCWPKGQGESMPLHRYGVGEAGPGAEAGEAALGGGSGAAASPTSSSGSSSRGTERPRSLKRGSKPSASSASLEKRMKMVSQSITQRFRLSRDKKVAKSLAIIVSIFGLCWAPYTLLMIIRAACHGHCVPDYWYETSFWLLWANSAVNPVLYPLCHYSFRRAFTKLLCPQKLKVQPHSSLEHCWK
Histamine H2 receptor, sequence (P47747 whole entry): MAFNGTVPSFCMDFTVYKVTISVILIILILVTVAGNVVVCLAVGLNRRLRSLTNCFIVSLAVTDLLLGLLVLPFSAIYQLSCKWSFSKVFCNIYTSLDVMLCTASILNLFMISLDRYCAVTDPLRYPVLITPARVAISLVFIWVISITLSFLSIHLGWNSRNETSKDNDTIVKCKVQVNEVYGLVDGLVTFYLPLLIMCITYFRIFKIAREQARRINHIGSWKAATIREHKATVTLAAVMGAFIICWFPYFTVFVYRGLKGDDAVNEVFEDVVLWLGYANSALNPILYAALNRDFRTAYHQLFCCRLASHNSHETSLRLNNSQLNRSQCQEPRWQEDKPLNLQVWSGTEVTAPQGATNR
Muscarinic acetylcholine receptor M3, sequence (Q8VH26 whole entry): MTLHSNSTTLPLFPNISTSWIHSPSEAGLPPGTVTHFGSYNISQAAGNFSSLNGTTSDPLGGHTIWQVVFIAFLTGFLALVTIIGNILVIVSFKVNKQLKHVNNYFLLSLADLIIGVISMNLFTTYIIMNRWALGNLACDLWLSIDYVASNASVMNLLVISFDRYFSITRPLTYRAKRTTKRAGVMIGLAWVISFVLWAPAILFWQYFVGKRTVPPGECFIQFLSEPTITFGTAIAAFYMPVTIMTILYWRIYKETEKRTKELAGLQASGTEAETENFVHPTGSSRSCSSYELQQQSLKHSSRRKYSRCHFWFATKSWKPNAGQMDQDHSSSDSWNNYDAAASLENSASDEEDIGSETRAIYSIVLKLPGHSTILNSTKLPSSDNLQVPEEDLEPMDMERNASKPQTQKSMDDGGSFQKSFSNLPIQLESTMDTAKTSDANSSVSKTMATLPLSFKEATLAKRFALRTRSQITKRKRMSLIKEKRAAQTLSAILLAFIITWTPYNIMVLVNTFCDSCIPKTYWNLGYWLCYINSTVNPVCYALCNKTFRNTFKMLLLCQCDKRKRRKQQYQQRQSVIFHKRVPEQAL
Beta-1 adrenergic receptor, sequence (B0FL73 whole entry): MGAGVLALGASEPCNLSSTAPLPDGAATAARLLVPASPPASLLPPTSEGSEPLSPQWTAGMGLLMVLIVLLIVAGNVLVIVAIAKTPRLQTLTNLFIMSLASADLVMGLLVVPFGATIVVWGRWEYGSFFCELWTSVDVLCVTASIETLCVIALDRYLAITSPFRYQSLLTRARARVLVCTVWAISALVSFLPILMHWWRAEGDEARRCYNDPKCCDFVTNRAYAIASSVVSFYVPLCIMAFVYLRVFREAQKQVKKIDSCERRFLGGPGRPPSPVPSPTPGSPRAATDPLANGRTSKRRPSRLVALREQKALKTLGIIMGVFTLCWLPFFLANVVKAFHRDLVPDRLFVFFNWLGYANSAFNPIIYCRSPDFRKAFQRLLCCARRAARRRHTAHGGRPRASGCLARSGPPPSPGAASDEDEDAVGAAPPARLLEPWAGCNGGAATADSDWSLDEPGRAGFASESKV
5-hydroxytryptamine receptor 4, sequence (Q62758 whole entry): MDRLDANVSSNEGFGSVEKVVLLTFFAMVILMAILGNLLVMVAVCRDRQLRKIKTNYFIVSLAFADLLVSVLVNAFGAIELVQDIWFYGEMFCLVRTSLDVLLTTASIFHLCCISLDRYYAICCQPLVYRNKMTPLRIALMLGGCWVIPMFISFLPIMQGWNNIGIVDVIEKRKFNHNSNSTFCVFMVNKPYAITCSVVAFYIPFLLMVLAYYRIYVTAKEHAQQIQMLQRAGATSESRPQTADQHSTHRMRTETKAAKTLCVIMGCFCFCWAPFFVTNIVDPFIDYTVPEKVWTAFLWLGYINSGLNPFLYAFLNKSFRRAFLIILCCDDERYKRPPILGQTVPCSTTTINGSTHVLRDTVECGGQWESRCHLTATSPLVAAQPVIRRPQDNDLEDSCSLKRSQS
5-hydroxytryptamine receptor 2A, sequence (P14842 whole entry): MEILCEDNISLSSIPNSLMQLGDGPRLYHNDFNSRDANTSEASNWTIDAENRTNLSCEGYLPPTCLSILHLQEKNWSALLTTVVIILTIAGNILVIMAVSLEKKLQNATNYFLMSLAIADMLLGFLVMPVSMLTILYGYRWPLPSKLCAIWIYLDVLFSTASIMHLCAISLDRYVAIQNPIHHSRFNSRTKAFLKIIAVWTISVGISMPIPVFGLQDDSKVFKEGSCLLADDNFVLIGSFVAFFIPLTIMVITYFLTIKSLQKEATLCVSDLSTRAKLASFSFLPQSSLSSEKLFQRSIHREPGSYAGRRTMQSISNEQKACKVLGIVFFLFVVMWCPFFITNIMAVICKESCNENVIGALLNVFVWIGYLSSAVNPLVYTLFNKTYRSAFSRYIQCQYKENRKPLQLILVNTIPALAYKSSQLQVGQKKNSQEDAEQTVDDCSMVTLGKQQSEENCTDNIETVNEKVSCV

Compound: NCCc1c[nH]c(CCC(c2ccccc2)c2ccccc2)n1
- pA2 [1]: < 5.7
- Concentration [2]: 30 µM
- Concentration [3]: 30 nM
- Emax [4]: 50
- Emax [5]: 46
- Emax [6]: 84
- pKp [7]: 6.04
- Emax [8]: 100
- Emax [9]: 72

Compound: NCCc1c[nH]c(CC(c2ccccc2)c2ccccc2)n1
- pKp [10]: 3.87
- Emax [11]: 50
- Relative potency [12]: 0.5
- EC50 (Histamine H1 receptor [13]): 40700 nM

Compound: NCCc1c[nH]c(CCCCC(c2ccccc2)c2ccccc2)n1
- Kb (Histamine H1 receptor [14]): 1070 nM
- Emax [15]: 0
- Kb (Histamine H1 receptor [16]): 1000 nM
- Kb (Histamine H1 receptor [17]): 832 nM
- Emax [18]: 0

Compound: CNCCc1cnc(CCC(c2ccccc2)c2ccccc2)[nH]1
- Kb [19]: 5750 nM
- Kb [20]: 14500 nM
- EC50 (Histamine H1 receptor [21]): 158 nM
- Kb (Histamine H3 receptor): > 1580 nM
- Kb (Histamine H1 receptor [22]): 1.78 nM
- Kb (Histamine H1 receptor [23]): 0.741 nM and 1.35 nM
- Kb (Histamine H2 receptor): 12600 nM
- EC50 (Histamine H1 receptor [24]): 77.6 nM
- EC50 (Histamine H1 receptor [25]): 490 nM
- EC50 (Histamine H1 receptor [13]): 57.5 nM
- Kb [26]: 3550 nM
- Kb [27]: 4070 nM
- Kb [28]: > 1580 nM
- Kb (Histamine H1 receptor [29]): 9.55 nM

Compound: NCCc1c[nH]c(C(c2ccccc2)c2ccccc2)n1
- pKp [10]: 5.37
- Emax [30]: 28
- Relative potency [31]: 8
- EC50 (Histamine H1 receptor [13]): 2570 nM

Compound: c1ccc(C(CCc2nc(CCN3CCCC3)c[nH]2)c2ccccc2)cc1
- Emax [32]: 21
- EC50 (Histamine H1 receptor [21]): 1350 nM
- Relative potency [33]: 331
- Emax [11]: 28
- Relative potency [34]: 67
- pKp [35]: 6.52
- EC50 (Histamine H1 receptor [13]): 295 nM
- Concentration [36]: 100 nM

Compound: c1ccc(C(CCc2nc(CCNC3CC3)c[nH]2)c2ccccc2)cc1
- Emax [32]: 56 and 62
- EC50 (Histamine H1 receptor [21]): 355 nM
- Kb (Histamine H3 receptor): > 501 nM
- Kb (Histamine H1 receptor [23]): 1.41 nM and 2.14 nM
- Kb (Histamine H2 receptor): 20000 nM
- pKp [35]: 6.17
- EC50 (Histamine H1 receptor [25]): 2290 nM
- EC50 (Histamine H1 receptor [13]): 148 nM
- Kb [26]: 933 nM
- Kb [37]: 5.75 nM
